# 697 NFkB inh – inhibitors of the PMA/ionomycin-induced NF-kB reporter in 697 B cells. 0.33% of 330,000 active. 697 B-cell NF-kB luciferase reporter, 16 h. inhibition, % at 4 µM; in the data active means inhibition above about 35%
# Jurkat NFkB inh – inhibitors of the PMA/ionomycin-induced NF-kB reporter in Jurkat cells. PMA/ionomycin-induced NF-kB luciferase reporter, luminescence. inhibition, % at 4 µM. 0.53% of 330,000 active; in the data active means inhibition above about 50%
# CHOP UPR activ – activators of apoptotic arm of unfolded protein response (CHOP). CHO-CHOP luciferase reporter, UPR activation, luminescence; percent of tunicamycin response over DMSO baseline. activation, % at 10 µM. 0.34% of 330,000 active. AID 449763;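 active means at 10 µM dose, activation of 40% or more, normalized to positive control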;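 further: 100% = tunicamycin at 10 µg/mL and 0% = DMSO alone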
#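 Material: CHO-CHOP cells, stable luciferase reporter of PERK-eIF2a-CHOP signalling; quantity: 500 reporter cells seeded per well; buffer or medium: F12 medium containing 10% fetal bovine serum; compound: one dose, 10 µM in 0.5% DMSO; incubation: 6 h compound treatment, 37 °C; measured by: Steady-Glo luciferase luminescence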
# CHOP inh – inhibitors of CHOP induction in ER stress response. CHO-K1 CHOP-promoter luciferase, tunicamycin-induced, 15-18 h. inhibition, % at 10 µM. 3.8% of 220,000 active. AID 2732;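 active means compounds that reduced the stress-induced luciferase reporter signal by more than about 70% of percent inhibition, limit read from the data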;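 further: 0% = tunicamycin plus vehicle and 100% = wells without tunicamycin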
# XBP1 UPR activ – activators of adaptive arm of unfolded protein response (XBP1); CHO-XBP1 luciferase reporter, IRE1-XBP1 UPR activation, luminescence; percent of tunicamycin response, DMSO as zero; activation, % at 20 µM; 0.33% of 330,000 active;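 active means versus positive control, 20 µM dose yields 30% or more activation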;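 further: 100% = tunicamycin at 10 µg/mL and 0% = DMSO only wells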
#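 Material – CHO cell line with stable XBP1 luciferase reporter · Buffer or medium – F12 plus 10% FBS · Compound – single point, 20 µM final compound, 1% DMSO · Schedule – 16-18 h cell attachment at 37 °C, then 6 h compound exposure · Signal – Steady-Glo luminescence read · Benchmarks – high control tunicamycin 10 µg/mL final, low control DMSO vehicle only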
# * = called active by the depositor; / = not tested or not shown. Many of the other results were omitted from the sample, so hits are more common in it than they were.
SMILES,697 NFkB inh,Jurkat NFkB inh,CHOP UPR activ,CHOP inh,XBP1 UPR activ
COC(=O)C1=C(N)Oc2cc(C)n(CC3CCCO3)c(=O)c2C1c1ccc(Cl)c(Cl)c1 (centres undefined),5,-3,0,85*,0
Cc1cccc(N2CCN(C(=O)Cn3sc4nc(C)cc(C)c4c3=O)CC2C)c1 (centres undefined),7,0,22,99*,-4
O=C1CCCC/C1=C/Nc1cccc(C(F)(F)F)c1,2,-19,1,-19,0
COc1ccc(C)cc1NC(=O)C1CCCN(S(=O)(=O)c2ccc3c(c2)CCCN3C(C)=O)C1 (centres undefined),8,2,1,/,-3
O=C(/C=C/c1ccccc1)NC(=S)Nc1ccc2c3c(cccc13)CC2,1,-11,-2,75*,-6
O=C(NCc1ccccn1)C(=O)Nc1nc(C23CC4CC(CC(C4)C2)C3)cs1,-16,3,1,71*,8
c1ccc2nc(-c3nccs3)ccc2c1,-38,-28,8,-5,3
COCCNc1ccc(S(=O)(=O)N2CCCC2)cn1,3,16,2,8,-2
CCc1ccc(O)c(N=Cc2cccc(C)c2O)c1,-28,3,2,76*,1
COc1cc(CNCc2cc(OC)ccc2OC)cc(OC)c1,-12,14,2,/,-3
CC(C)(C)NC(=S)Nc1ccc(Br)cc1,-6,10,1,24,0
C=C(C)C1CC=C(C)/C(=N/NC(=O)COc2ccc(Cl)cc2)C1 (centres undefined),3,-12,-1,86*,4
COc1ccc(-c2cc3nc(C)c(CCC(=O)N4CCN(c5ccccn5)CC4)c(C)n3n2)c(OC)c1,6,13,1,27,2
CCCCN(CC)S(=O)(=O)c1ccc(C(=O)Nc2nnc(-c3ccccc3Cl)o2)cc1,-44,-3,10,88*,-1
COc1ccc(C=NNC(=O)c2ccccc2OCc2ccc(F)cc2)c(OC)c1,-13,0,5,/,11
CSCCC(NC(=O)c1ccccc1)C(=O)N1CCN(C(C)=O)CC1 (centres undefined),21,10,1,/,0
COC(=O)Cn1cc(C#N)c2ccccc21,13,3,0,-11,-3
COc1cc(NC(=O)NCCN2CCN(c3ccc(Cl)cc3)CC2)ccc1C,4,8,-2,84*,9
CCN(Cc1ccccc1)S(=O)(=O)c1ccc(C(=O)Nc2nnc(-c3ccccc3OC)o2)cc1,-59,-6,3,85*,-2
Cc1ccc(-n2cccn2)c(CN2CCC(CO)(CCc3ccccc3)CC2)c1,/,/,/,10,/
CCn1ncc(Br)c1C(=O)Nc1nccs1,-16,-9,-2,77*,-4
O=C(NNS(=O)(=O)c1ccccc1[N+](=O)[O-])c1cccc([N+](=O)[O-])c1,17,2,-2,36,-3
COc1ccc(OC)c(NC(=O)C2CC(/C=C/c3ccccc3)=NO2)c1 (centres undefined),-26,-7,0,/,-3
Clc1ccc(CN2CCCCCCC2)cc1Cl,24,-5,-2,79*,-3
Cc1cc(C)c(Cn2cnc(-c3ccc([N+](=O)[O-])cc3)c2)c(C)c1,-6,-6,-1,76*,-6
SMILES,697 NFkB inh,Jurkat NFkB inh,CHOP UPR activ,CHOP inh,XBP1 UPR activ
CCOC(=O)C1CCCN(C(=O)c2ccc(S(=O)(=O)Nc3ccccc3OC)cc2)C1 (centres undefined),8,12,-2,/,-2
COc1ccc(Cl)cc1NC(=O)CN1CCC(n2nnc3ccccc32)CC1,-13,1,-1,37,-1
S=c1[nH]nc(-c2ccncc2)n1/N=C/C(Cl)=C\c1ccccc1,-127,-11,2,76*,4
CC(=O)Nc1ccc(N=Cc2c(O)c3ccccc3oc2=O)cc1,-7,-7,17,/,14
COc1ccc(Cl)cc1NC(=O)Nc1cccc([N+](=O)[O-])c1C,17,-8,0,84*,7
Cc1c(C)n(CC(O)CNc2ccccc2)c2ccccc12 (centres undefined),-6,-5,0,90*,-4
O=C(COc1ccc(Cl)cc1Cl)Nc1c(-c2cccs2)nc2ccccn12,5,3,2,85*,2
COc1ccc(-n2c(=O)/c(=C\c3cccs3)s/c2=C(/C#N)C(=O)N2CCN(C)CC2)cc1,20,-8,-1,90*,-2
O=C1Nc2ccccc2/C1=C\c1cccn1-c1ccc(OC(F)(F)F)cc1,8,-2,0,93*,-2
Cc1cc(C)cc(NC(=O)C(Sc2ncnc3ccccc23)c2ccccc2)c1 (centres undefined),-6,-6,1,23,-3
O=C(c1ccccc1)c1ccc2nc(-c3ccco3)c(-c3ccco3)nc2c1,-7,-11,8,72*,-1
Cc1ccc(Nc2c(-c3ccccn3)nc3ccc(C)cn23)cc1,-15,-5,19,80*,9
Cc1ccc2nc(NC(=O)c3cccc(-c4cc5ccccc5oc4=O)c3)sc2c1,-118,-23,1,53,122*
CC(C)(C)C1CCC2(CC1)C(C#N)=C(SCC(=O)NC1CCCCC1)NC(=O)C2C#N (centres undefined),-20,7,-3,81*,1
COc1ccccc1NS(=O)(=O)c1cc(NC(=O)c2cccs2)ccc1N1CCCC1,-12,6,-1,2,0
COc1cc(OC)cc(-c2cc3nc(C)c(CCC(=O)NC(C)CCc4ccco4)c(C)n3n2)c1 (centres undefined),22,7,-2,/,-2
CCc1ccc(OCC(=O)Nc2cccc3c2CCCC3)cc1,-2,-9,0,79*,3
O=C(CSc1nc(=O)n2ccccc2n1)N1CCCc2ccccc21,14,5,0,/,1
COC(=O)N/N=C/c1cc(Cl)cc(Cl)c1OCc1ccccc1,11,-7,3,74*,-2
COc1ccc(Nc2nc(N3CCCCC3)c3ccccc3n2)cc1,-55,16,7,82*,5
N#Cc1ccc(NC(=O)Nc2ccc(Cl)cc2)cc1,-89,-51,18,78*,3
O=C(Nc1ccc2nc(-c3cccs3)[nH]c2c1)c1cccs1,-78,-34,4,-11,9
Cc1cc(Cl)ccc1OCC(=O)NCCOc1nc(N2CCCCC2)nc(N2CCOCC2)n1,-3,-3,-1,89*,-2
COc1ccc([N+](=O)[O-])cc1NC(=O)C(C)c1ccccc1 (centres undefined),15,4,1,58,-3
CC1CCc2sc(C(=O)OCC(=O)NCc3ccc(F)cc3)cc2C1 (centres undefined),-11,-9,-2,42,1
N#C/C(=C(/O)CN1CCN(c2ccccc2F)CC1)c1nc(-c2ccc(Cl)cc2)cs1,-5,2,-1,82*,8
Cc1ccn2c(Nc3ccc4c(c3)OCO4)c(-c3ccccn3)nc2c1,-41,-7,9,78*,3
CCN(CC)S(=O)(=O)c1cccc(NC(=O)COC(=O)c2cc(C)oc2C)c1,1,5,5,72*,-3
